ALR inh = inhibitors of human sulfhydryl oxidase ALR. purified ALR, DTT oxidation, H2O2 HRP-luminol luminescence. 3.8% of 290,000 active. P55789. AID 485317. inhibition, % (no concentration beside the values);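 active = mean replicate inhibition above about 79%, with every replicate also reaching it, limit read from the data; inconclusive = only one of the two criteria met; inactive = mean below limit and not every replicate reaching it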
Target sequence (P55789 whole entry, looked up): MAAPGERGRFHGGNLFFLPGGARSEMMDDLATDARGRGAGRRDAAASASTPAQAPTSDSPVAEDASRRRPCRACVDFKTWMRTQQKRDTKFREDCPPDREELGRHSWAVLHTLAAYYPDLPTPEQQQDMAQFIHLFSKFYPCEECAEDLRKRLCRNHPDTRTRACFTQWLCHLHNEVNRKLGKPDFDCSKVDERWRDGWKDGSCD
AI-2 QS modul = modulates the Vibrio harveyi AI-2 quorum sensing system. activity change, % at 7.5 µM. Vibrio harveyi JMH597 AI-2 luminescence/OD600 ratio, 9 h; hits give low values; strain lacks LuxN and CqsS sensors; 0 = neutral-control median. 0.4% of 300,000 active; in the data active = activity change below about -75%, passing the limit was not always enough; inconclusive = no clear call, values can overlap the other calls;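 note: luminescence divided by OD600 gain over 9 h not by final OD600 alone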
HSF-1 act = increases HSF-1 driven luciferase reporter signal | NIH3T3-HGL HSF-1 luciferase reporter, MG132, 8 h; 100% = twice DMSO control signal | activation, % at 9 µM | 1.7% of 300,000 active;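 active = mean replicate activation of at least 50% with a set share of replicates each reaching 50%; inconclusive = only one of those two conditions met; inactive = mean below 50% and too few replicates reaching it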
PHOSPHO1 block = blocks human PHOSPHO1 phosphatase activity; AID 1565; Q8TCT1; recombinant PHOSPHO1, absorbance phosphatase assay; inhibition, % at 13.3 µM; 1.1% of 290,000 active; in the data active = inhibition above about 60%
Target sequence (Q8TCT1 whole entry, looked up): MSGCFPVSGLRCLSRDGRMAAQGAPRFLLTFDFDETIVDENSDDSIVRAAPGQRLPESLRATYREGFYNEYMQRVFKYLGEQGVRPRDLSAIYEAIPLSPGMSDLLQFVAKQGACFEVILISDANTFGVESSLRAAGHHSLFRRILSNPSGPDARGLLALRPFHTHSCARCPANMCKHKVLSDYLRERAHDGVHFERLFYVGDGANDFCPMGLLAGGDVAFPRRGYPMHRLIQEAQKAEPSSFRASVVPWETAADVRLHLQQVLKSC
HCV core dimer = HCV core protein dimerization inhibition. TR-FRET GST/Flag-core106 dimerization, 1536-well. inhibition, % at 5 µM. 0.33% of 300,000 active. AID 1899;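 active = inhibition above the mean of all tested compounds plus 3 SD, set per screening campaign, cut at about 45% in these data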
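Material: Tagged HCV core106 pair (GST and Flag) | Amount: GST-core106 13.5 nM, Flag-core106 17 nM | Medium: KF-containing HEPES buffer, pH 7.45, DTT, CHAPS, BSA | Reagent: Eu donor and XL665 acceptor anti-tag antibodies | Schedule: 4 h at 22.5 °C | Technique: Time-resolved FRET, ex 340 nm, em 617 and 671 nm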
HSF1 inhib = HSF1 inhibition. NIH3T3-HGL HSE-luciferase, MG132-induced, luminescence 8 h; hits give low values. activity change, negative = inhibition, % at 7.5 µM (by protocol). 0.77% of 300,000 active;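 active = more than half of replicate wells show activity change below -50%, luminescence cut by over half; inconclusive = some wells, but at most half, below -50%; inactive = no replicate well below -50%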;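 note: luciferase reports HSF-1 transcriptional activity via heat shock element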
Each line names hits and unclear results; the compound was inactive in the other large screens. Compounds with a hit are over-represented: about 6.8% of the library has one in this group of screens.

COc1ccccc1CNc1ccc(N2CCCCC2)cc1	ALR inh 98.1
CC(C)c1ccc(NC2CCCN(C(=O)c3ccoc3)C2)cc1 (stereo unspecified)	ALR inh 98.7
CCCN(Cc1ccccc1)C(=S)NC(=O)c1ccccc1[N+](=O)[O-]	HSF1 inhib -60
Cc1ccc(N2CCN(C(=O)c3ccccc3NC(=O)/C=C\C(=O)O)CC2)cc1	none (no result: ALR inh)
Cc1ccc(NC(=O)N2CCc3ccccc32)cc1C	HSF-1 act 51
CSc1ccccc1-c1n[nH]c(=S)o1	none (no result: ALR inh, HCV core dimer)
Cn1c(SCC(=O)NNC(=O)Cc2ccccc2)nnc1-c1ccccc1	none (no result: ALR inh)
Cn1cnc([N+](=O)[O-])c1Sc1nc2ccccc2[nH]1	ALR inh 99
c1ccc(CNc2nc(N3CCN(Cc4ccccc4)CC3)nc3ccccc23)cc1	HSF1 inhib -55
Nc1ccc2nc(SCc3cccc(F)c3)sc2c1	ALR inh 99
CCOC(=O)c1c(NC(=O)COc2ccccc2C#N)sc2c1CC(C)(C)NC2(C)C	HSF1 inhib -52.5
COCCN(C(=O)CSc1ncc(C(F)(F)F)cc1Cl)c1c(N)n(Cc2ccccc2)c(=O)[nH]c1=O	none
S=C(NCc1ccccc1)NCc1ccco1	HSF-1 act 56 (no result: HCV core dimer)
O=C(CNC(=O)c1ccccc1)NCC(=O)OCc1ccccc1Cl	PHOSPHO1 block 60.0
COc1cccc(C2CC(c3cccs3)=NN2C(=O)c2ccco2)c1O (stereo unspecified)	HSF-1 act 63
CCCC[C@@H](CN[C@H](C)CNC)NCC1CCC(C(C)(C)C)CC1 (stereo partly specified)	none
N#CC(C#N)=C1C=CC=CN1/C(=C\c1ccccc1)C(=O)c1cccs1	HSF-1 act 214
CC(=O)Nc1cccc(-c2nc3ccccc3o2)c1	HSF-1 act 73
CCC(=O)c1ccc(OCC(=O)OCC(=O)NC2CCCCCCC2)cc1	none
CCCOc1ccc(CSC2=NCCN2)cc1[N+](=O)[O-]	ALR inh 99
Cc1nc(NC(=O)c2ccccc2)sc1-c1csc(Nc2ccc(Cl)cc2Cl)n1	ALR inh 87
CCCc1ccc(-c2ccc(/C=C/C(=O)O)cc2)nc1	none
CCOc1ccc(N(CC(=O)NC2CCCCC2)C(=O)CCC(=O)Nc2nc(C)cs2)cc1	HSF1 inhib -59.0
COCCn1c(SCC(=O)N2CCN(c3ccccc3)CC2)nc2c(c1=O)SC(C)C2 (stereo unspecified)	none
Cc1[nH]c2ccccc2c1CCNC(=O)c1ccc2nccnc2c1	none (no result: ALR inh)
C/C(CC(=O)Nc1cccnc1)=N\NC(=O)C(C)Oc1ccc(Cl)cc1Cl (stereo unspecified)	none
O=C(Nc1ccc2c(c1)OCCO2)Nc1ccc2c(c1)OCO2	none
CCC(=O)NC(C)C(c1cccs1)N1CCN(c2ccccc2)CC1 (stereo unspecified)	ALR inh 98.9
Cc1ccc(NC(=O)OCCN2CCN(Cc3ccccc3)CCC2=O)cc1	ALR inh 92
CCOC(=O)CSc1nc2sc3c(c2c(=O)n1-c1ccc(OC)cc1)CCN(C)C3	ALR inh 99 (no result: HCV core dimer)
O=C(N/N=C/c1ccco1)C1CC1	none
O=C(C[C@@H]1C/C=C\CC[C@H](Cc2ccc(F)cc2)C(=O)OC[C@@H]2CCCN2C1=O)NCCO	none (no result: AI-2 QS modul, HSF-1 act, PHOSPHO1 block, HCV core dimer, HSF1 inhib)
O=C(NCCN1Cc2ccccc2C1=O)c1cccs1	HSF-1 act 62
Cc1ccc(/C=N/NC(=O)c2ccncc2)s1	none
N#Cc1sc2nc(N3CCCCC3)c3c(c2c1N)CCCC3	ALR inh 98
CCOC(=O)N1CCN(C(=O)CS(=O)Cc2nc(-c3ccc(C)cc3)oc2C)CC1 (stereo unspecified)	none (no result: ALR inh)
Cc1ccc(-c2nc3cnccn3c2Nc2ccc3c(c2)OCCO3)o1	ALR inh 99.1
Cc1cc(C)c(S(=O)(=O)Nc2ccc(O)c(Sc3ncn[nH]3)c2)c(C)c1	ALR inh 99.0
CCOc1ccc(N2C(=O)CC(SCCN)C2=O)cc1 (stereo unspecified)	none
Cc1ccc(S(=O)(=O)Nc2cccc(C(=O)NCC3(N4CCCCC4)CCCCC3)c2)cc1F	none (no result: PHOSPHO1 block)
CCN(CC)S(=O)(=O)c1ccc(N/N=C/c2ccc(O)cc2)nc1	ALR inh 99
CCOC(=O)CS(=O)(=O)c1ccccc1	none
CCc1c(C)[nH]n(-c2nc(-c3cccc([N+](=O)[O-])c3)cs2)c1=O	none
OC(CN1c2ccccc2Sc2ccccc21)Cn1nnc2ccccc21 (stereo unspecified)	ALR inh 98, HSF-1 act 63
Cc1sc2ncnc(N/N=C/c3ccc(O)cc3)c2c1C	none
COc1ccc(Cc2nn3c(Cn4nnc5ccccc54)nnc3s2)cc1	PHOSPHO1 block 69
CCCC(NC(=O)CCc1c(C)c2cc3c(-c4ccccc4)coc3cc2oc1=O)C(=O)O (stereo unspecified)	none
CC(=O)c1ccc(S(=O)(=O)Nc2ccc(-c3ccc4nnc(C)n4n3)cc2)cc1	HCV core dimer 58.4
O=C(O)c1cc([N+](=O)[O-])c(Sc2nc3ccccc3[nH]2)c([N+](=O)[O-])c1	ALR inh 85
O=C1c2ccccc2C(Nc2ccc3c(c2)OCCO3)N1Cc1ccccc1 (stereo unspecified)	ALR inh 98
CCN1C(=O)/C(=C\c2nc3ccccc3c(=O)n2-c2ccccc2)c2ccccc21	none
COc1ccccc1-c1nc(C(=O)NCC2CCCO2)cc2c1[nH]c1ccccc12 (stereo unspecified)	ALR inh 98
O=Cc1ccc(OCc2ccc3c(c2)OCO3)cc1	none
CC(C)(C)OC(=O)N[C@@H](CC(=O)OCc1ccccc1)C(=O)O	none
N#CC1=C2SCN(Cc3ccco3)CN2C(=O)CC1c1c(F)cccc1Cl (stereo unspecified)	PHOSPHO1 block 79
Cc1nn(Cc2ccc(Cl)cc2)c(C)c1N	ALR inh 94
COc1ccc(N(CC(=O)NCCC2=CCCCC2)S(=O)(=O)c2ccccc2)cc1OC	none
CC(=C/c1ccccc1)/C=N/n1c(-c2ccco2)n[nH]c1=S	ALR inh 97
[O-]/[N+](=C/c1ccccc1)c1ccccc1	none (no result: AI-2 QS modul, HSF-1 act, PHOSPHO1 block, HCV core dimer, HSF1 inhib)
O=C(NNC(=O)C1[C@H]2CCCC[C@@H]12)c1ccc(=O)oc1 (stereo partly specified)	ALR inh 96
Nc1nc2c([N+](=O)[O-])cccc2s1	none
COc1ccc(Cn2nnnc2C(C(C)C)N2CCN(c3ccccc3OC)CC2)cc1 (stereo unspecified)	none (no result: ALR inh)
O=C(Cn1[nH]c(=O)c2ccccc2c1=O)N1CCN(S(=O)(=O)c2ccc(Cl)cc2)CC1	none (no result: AI-2 QS modul, HSF-1 act, PHOSPHO1 block, HCV core dimer, HSF1 inhib)
CC(C)(C)c1cc(-c2n[nH]c(=S)n2-c2ccc(Cl)cc2)n[nH]1	ALR inh 93
O=C(Nc1cccc(Br)c1)c1ccc(OC2CSC2)cc1	HSF-1 act 51
Cc1noc(C)c1C(=O)Nc1nc2ccc(Cl)cc2s1	none
N#C/C(=C\c1ccco1)C(=O)Nn1cnnc1	none (no result: ALR inh)
NC(=O)c1cc([N+](=O)[O-])ccc1NCc1cccc(N)c1	none (no result: AI-2 QS modul, HSF-1 act, PHOSPHO1 block, HSF1 inhib)
CC(C)c1ccc(/C=C2\SC(=S)N(CCC(=O)N3CCCCC3CCO)C2=O)cc1 (stereo unspecified)	none
COC(=O)c1ccc(CSc2nc3scc(-c4cccs4)c3c(=O)[nH]2)o1	PHOSPHO1 block 72
CC(C)(C)N/N=C1\CC(c2ccccc2)Oc2ccccc21 (stereo unspecified)	none

From PubChem BioAssay
